Several values for one entry are separate records, joined by “and”; a condition that tells them apart may be missing. Identical values can stand only once.
System: U2OS
Assay: Multiplex assay against U2OS
Format: toxicity, cell-based
Conditions: human, number of replicates 2
In short: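 Live cells carried four stains from seeding: Hoechst33342, BioTracker Green Microtubule Cytoskeleton Dye, MitoTracker Red and Annexin V Alexa Fluor 680. They were imaged on a CQ1 microscope at 37°C and 5% CO2 after compound addition. Using CellPathfinder machine-learning gating, cells were split into Hoechst high-intensity objects or normal cells, normal cells into healthy, pyknosed or fragmented nuclei, and pyknosed cells into mitotic or apoptotic; tubulin, mitochondrial-mass and membrane-permeability phenotypes are per cents of healthy-nucleus cells.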

[1] = 12 h, 1 µM, compound concentration 1 uM
[2] = 12 h, 10 µM, compound concentration 10 uM
[3] = 24 h, 1 µM, compound concentration 1 uM
[4] = 24 h, 10 µM, compound concentration 10 uM
[5] = 48 h, 1 µM, compound concentration 1 uM
[6] = 48 h, 10 µM, compound concentration 10 uM

In the case of `CCc1cnn2c(NCc3ccc[n+]([O-])c3)cc(N3CCCCC3CCO)nc12` (stereo unspecified), the “Population Apoptotic (%)” value [1] is reported as 58% and 91%, the “Population Healthy Nuclei (%)” value [1] is reported as 22% and 40% and the “Population Hoechst High Intensity Objects (%)” value [1] is reported as 0%. The “Population Membrane Permeable-Phenotype (%)” value [1] was 25% and 12%, the “Population Mitochondria Different-Phenotype (%)” value [1] was 12% and 2% and the “Population Normal (%)” value [1] was 100%. The “Population Pyknosed Nuclei (%)” value [1] was 34% and 49%, the “Population Tubulin-Different-Phenotype (%)” value [1] was 75% and 86% and the “Population Apoptotic (%)” value [2] was 78% and 66%. The “Population Fragmented Nuclei (%)” value [2] was 17% and 14%, the “Population Healthy Nuclei (%)” value [2] was 40% and 47% and the “Population Hoechst High Intensity Objects (%)” value [2] was 0%. The “Population Mitochondria Different-Phenotype (%)” value [2] was 11% and 0%, the “Population Mitotic Cells (%)” value [2] was 21% and 33% and the “Population Normal (%)” value [2] was 100%. The “Population Pyknosed Nuclei (%)” value [2] was 42% and 38%, the “Population Tubulin-Different-Phenotype (%)” value [2] was 44% and 76% and the “Population Apoptotic (%)” value [3] was 100%. The “Population Healthy Nuclei (%)” value [3] was 20% and 30%, the “Population Hoechst High Intensity Objects (%)” value [3] was 0% and 1% and the “Population Membrane Permeable-Phenotype (%)” value [3] was 20% and 10%. The “Population Mitotic Cells (%)” value [3] was 0%, the “Population Normal (%)” value [3] was 100% and 98% and the “Population Pyknosed Nuclei (%)” value [3] was 32% and 53%. For the same compound, the “Population Tubulin-Different-Phenotype (%)” value [3] was 100% and 82%, the “Population Apoptotic (%)” value [4] was 87% and 82% and the “Population Fragmented Nuclei (%)” value [4] was 14% and 12%. For the same compound, the “Population Healthy Nuclei (%)” value [4] was 34% and 33%, the “Population Hoechst High Intensity Objects (%)” value [4] was 4% and 1% and the “Population Membrane Permeable-Phenotype (%)” value [4] was 6% and 10%. For the same compound, the “Population Mitochondria Different-Phenotype (%)” value [4] was 6% and 8%, the “Population Mitotic Cells (%)” value [4] was 12% and 17% and the “Population Normal (%)” value [4] was 95% and 98%. For the same compound, the “Population Pyknosed Nuclei (%)” value [4] was 51% and 53%, the “Population Tubulin-Different-Phenotype (%)” value [4] was 43% and 63% and the “Population Apoptotic (%)” value [5] was 100% and 97%. The “Population Healthy Nuclei (%)” value [5] was 25% and 16%, the “Population Hoechst High Intensity Objects (%)” value [5] was 0% and 3% and the “Population Membrane Permeable-Phenotype (%)” value [5] was 12% and 31%. The “Population Mitochondria Different-Phenotype (%)” value [5] was 25% and 21%, the “Population Mitotic Cells (%)” value [5] was 0% and 2% and the “Population Normal (%)” value [5] was 100% and 96%. For the same compound, the “Population Pyknosed Nuclei (%)” value [5] was 28% and 74%, the “Population Tubulin-Different-Phenotype (%)” value [5] was 75% and 100% and the “Population Apoptotic (%)” value [6] was 95% and 82%. For the same compound, the “Population Fragmented Nuclei (%)” value [6] was 10% and 19%, the “Population Healthy Nuclei (%)” value [6] was 18% and 11% and the “Population Hoechst High Intensity Objects (%)” value [6] was 1%. The “Population Mitochondria Different-Phenotype (%)” value [6] was 45% and 33%, the “Population Normal (%)” value [6] was 98% and the “Population Pyknosed Nuclei (%)” value [6] was 71% and 68%. The “Population Tubulin-Different-Phenotype (%)” value [6] was 81% and 83%.

In the case of `CS(=O)(=O)c1ccc(C(=O)Nc2cccc(COc3ccc(Br)cc3CN[C@H]3CCC[C@@H]3O)c2)c(Cl)c1.O=CO`, the “Population Apoptotic (%)” value [1] is reported as 50% and 70%, the “Population Healthy Nuclei (%)” value [1] is reported as 78% and 79% and the “Population Hoechst High Intensity Objects (%)” value [1] is reported as 0%. For the same compound, the “Population Normal (%)” value [1] was 100%, the “Population Apoptotic (%)” value [2] was 59% and 100% and the “Population Healthy Nuclei (%)” value [2] was 70% and 80%. For the same compound, the “Population Hoechst High Intensity Objects (%)” value [2] was 0%, the “Population Normal (%)” value [2] was 99% and 100% and the “Population Apoptotic (%)” value [3] was 87% and 73%. For the same compound, the “Population Healthy Nuclei (%)” value [3] was 71% and 82%, the “Population Hoechst High Intensity Objects (%)” value [3] was 0% and the “Population Normal (%)” value [3] was 100%. The “Population Apoptotic (%)” value [4] was 88% and 79%, the “Population Healthy Nuclei (%)” value [4] was 47% and 63% and the “Population Hoechst High Intensity Objects (%)” value [4] was 0%. The “Population Normal (%)” value [4] was 100% and 99%, the “Population Apoptotic (%)” value [5] was 44% and 86% and the “Population Healthy Nuclei (%)” value [5] was 80% and 83%. The “Population Hoechst High Intensity Objects (%)” value [5] was 0%, the “Population Normal (%)” value [5] was 100% and the “Population Apoptotic (%)” value [6] was 92%. For the same compound, the “Population Healthy Nuclei (%)” value [6] was 50% and 57%, the “Population Hoechst High Intensity Objects (%)” value [6] was 1% and 0% and the “Population Normal (%)” value [6] was 98% and 100%.

Source: ChEMBL document CHEMBL5303300, “EUbOPEN Chemogenomics Library - Multiplex” (2023)
